eIF4E-4G inh = inhibitors of eIF4E and eIF4G interaction in translation initiation; inhibition, % at 21.7 µM; AID 782; 220,000 tested, 0.37% active; TR-FRET eIF4E-eIF4GI(517-606) binding, 2 h; P63073+Q04637;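 active = inhibition above about 30%, limit read from the data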;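 note: 0% = full FRET control wells and 100% = background wells lacking eIF4GI fragment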
Runt-SMMHC FRET = Runt domain-CBFb-SMMHC interaction inhibition | 220,000 tested, 0.74% active | Cerulean-Runt/Venus-CBFb-SMMHC FRET ratio 530/480, 1 h | AID 1434 | inhibition, % at 20 µM;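 active = mean inhibition across duplicate retests at 20 µM reaching about 50%, limit read from the data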;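 note: 0% = DMSO wells and 100% = wells with excess untagged CBFb-SMMHC; inhibitors lower the FRET ratio by blocking Runt binding to CBFb-SMMHC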
PERK inhibitor = human PERK inhibition, primary cell-based screen; Q9NZJ5; CHO PERK-DD fusion, SEAP luminescence translation reporter; inhibition, % at 5.6 µM; 220,000 tested, 0.17% active;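 active = inhibition above the mean inhibition of all tested compounds plus 3 SD, set separately per screening campaign, cut at about 2.9% in these data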;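 note: PERK kinase domain activated by AP20187 dimerizer at 100 nM; 0% = DMSO with dimerizer and 100% = rapamycin at 8.4 µM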
RanGTP-Impb inh = disruptors of Ran-importin-beta complex formation – biochemical, FRET, CFP-Ran, YFP-importin-beta, homogeneous, primary screen. inhibition, % (test concentration not listed). cell-free CFP-Ran/YFP-importin-beta FRET ratio. AID 2216. 300,000 tested, 1.1% active;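 active = more than half of the replicate wells show a fall in the fluorescence ratio signal beyond about 16%, limit read from the data, passing the limit was not always enough; inconclusive = exactly half of the replicate wells pass the set limit; inactive = fewer than half of replicates pass the limit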;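 note: 0% = DMSO wells and 100% = Ran loaded with GDP instead of GTP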
Runt-CBFb FRET = blocks binding of human RUNX1 Runt domain to CBFb; Cerulean-Runt/Venus-CBFb FRET ratio 530/480, 1 h; inhibition, % at 20 µM; 220,000 tested, 0.46% active; AID 1496;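 active = inhibition over about 50% at 20 µM in the single-dose screen, limit read from the data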;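 note: 0% = DMSO wells and 100% = excess unlabeled CBFb competitor control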
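Doses: 20 µM compound in 1% DMSO | Material: Cerulean-labeled Runt domain protein | Amount: Each fluorescent fusion protein 100 nM | Schedule: Two 1 h room-temperature incubations shielded from light | Measured by: FRET fluorescence | Evaluation: Loss of energy transfer signal | Controls: Unlabeled CBFb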
Hck Nef HTS = human Hck-Nef kinase inhibition | 220,000 tested, 0.68% active | inhibition, % at 20 µM | Recombinant Hck-YEEI plus Nef, Z-Lyte FRET kinase assay | P08631 | AID 463187;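 active = Hck-Nef kinase inhibition above about 50%, limit read from the data; inactive = inhibition below that limit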;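 note: 0% = DMSO with Hck plus Nef and 100% = Hck alone without Nef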
Active calls of the source: *; ? = inconclusive; . = not tested or not shown; ! = not active in a repeat; [ ] = another dose, or the depositor's remark. Hits are enriched below; roughly 2.2% of the tested compounds scored in any of these assays.

SMILES	eIF4E-4G inh	Runt-SMMHC FRET	PERK inhibitor	RanGTP-Impb inh	Runt-CBFb FRET	Hck Nef HTS
Cc1cccc(-n2cnc(C(=O)NC3CCCCCC3)c2)n1	30*	1	0	-2	-1	-1
N#CC1=C(N)N2C(=C(C#N)C13CCN(Cc1ccccc1)CC3)Nc1ccccc12	3	19	-1	34*	12	14
Cn1cnnc1SCC(=O)Nc1ccc2nc(SCc3ccccc3F)sc2c1	3	-7	-3	-1	1	-2
CC(C)(C)c1ccc(C(=O)NN=C2CCCC2)cc1	.	.	.	4	.	.
CCOC(=O)N/N=C/c1ccc(N(CC)CC)cc1O	-1	1	0	3	2	7
CCOC(=O)N1CCN(S(=O)(=O)c2ccc(C(=O)Nc3sc4c(c3C(N)=O)CCN(CC)C4)cc2)CC1	.	.	.	43*	.	.
Cc1nc2c(C)cccn2c(=O)c1NC(=O)c1ccc2c(c1)OCO2	.	.	.	-2	.	.
COC(=O)C1=CN(Cc2ccc(F)cc2)C=C(C(=O)OC)C1c1ccc(O)c(OC)c1	.	.	.	10	.	.
Cc1ccc2nc(-c3cccnc3)c(NC3CCCCC3)n2c1	0	-1	0	1	-6	10
CCN(CC)c1ccc2cc(-c3nnc(-c4ccccc4)o3)c(=O)oc2c1	-2	83*	-1	115*	5	6
CCOC(=O)N/N=C/c1ccc(OC)c(O)c1	0	-6	1	3	0	17
O=C1Nc2ccccc2N(O)N1c1cc(-c2ccccc2Cl)no1	-1	-3	3.2*	0	0	1
Cc1csc(SCC(=O)Nc2ccc3c(c2)OCCO3)n1	5	4	0	-1	1	-12
CC(C)CCOC(=O)C[N+](C)(C)CCOC1CC2CCC1(C)C2(C)C (stereo not drawn)	1	-2	0	1	-3	0
O=C(Cc1cccs1)Nc1ccc(S(=O)(=O)N2CCCC2)cc1	33*	-6	0	?	1	35
O=C(O)c1ccccc1CSc1nnc2c(n1)[nH]c1ccccc12	-1	-8	3.1*	5	9	-3
CN(CC(=O)Nc1ccccc1Br)C(=O)c1cccc([N+](=O)[O-])c1	.	.	.	8	.	.
COc1ccc2nc(-c3ccco3)c(-c3ccco3)nc2c1	27	-22	1	54*	6	1
Cc1ccc(Nc2nc3ccccc3[nH]2)nc1	1	11	-1	-3	-3	3
CN(C)c1nc(Cl)nc(N(C#N)CCOc2ccccc2)n1	-2	-2	1	-3	-4	-3
COc1cccc(N=CC=C2OC(C)(C)C(C)(C)O2)c1	1	-4	1	9	-2	23
C/C(=N\NC(=O)c1c(C)nc2ccccn12)c1ccccc1F	.	.	.	-1	.	.
Cc1ccc2nc3c(cc2c1)c(NC(=O)c1cccnc1)nn3C	2	25	-1	29*	15	11
O=C(/C=C/c1ccc(Cl)cc1Cl)N1CCc2ccccc21	2	1	1	?	-4	3
O=S(=O)(Nc1ccc(F)cc1)c1cccc2nsnc12	.	.	.	-2	.	.
SMILES	eIF4E-4G inh	Runt-SMMHC FRET	PERK inhibitor	RanGTP-Impb inh	Runt-CBFb FRET	Hck Nef HTS
CN(C)c1nc(NCc2ccccc2)nc(SCC(N)=O)n1	.	.	.	-2	.	.
Cc1cc(C)c2sc(NNC(=O)C3COc4ccccc4O3)nc2c1 (stereo not drawn)	4	-2	1	.	-2	-4
CC(=O)NC(Cc1ccccc1)C(C)=O (stereo not drawn)	-2	-2	0	-4	2	13
COc1ccc(N2CC(C)Cn3c2nc2c3c(=O)n(CCc3ccccc3)c(=O)n2C)cc1 (stereo not drawn)	.	-1	.	41*	-4	.
CC(C)C1OC2(C)OC(=N)C1(C#N)C(C#N)(C#N)C2c1ccccc1 (stereo not drawn)	0	63*	0	32*	40	21
CCN(CC)c1ccc(/C=N/NC(=O)c2ccoc2C)cc1	6	21	0	-2	8	61*
O=C(O)Cn1c(O)c(C=Nc2ccccc2)sc1=S	-2	73*	-1	31*!	32	0
O=C(Nc1ccccc1N1CCCCC1)c1ncoc1-c1ccc(F)cc1	-7	-3	1	2	0	0
CCc1cccc(CC)c1C(OC(C)=O)c1cccnc1 (stereo not drawn)	.	.	.	4	.	.
COCCSc1nnc(-c2cccc(C#N)c2)n1C	5	1	3.3*	-6	3	0
Cc1ccc(C2(C(F)(F)F)NC(=O)N3CCN=C3S2)cc1 (stereo not drawn)	-1	-7	2.9*	-1	0	1
O=C(Nc1ccc2[nH]ccc2c1)c1cccs1	32*	2	0	4	0	25
COc1ccc2oc(C(=O)OCC(=O)NC(C)(C#N)C3CC3)c(C)c2c1 (stereo not drawn)	.	.	.	-2	.	.
Cn1cc(Cl)c(-c2n[nH]c(=S)n2-c2ccccc2)n1	2	1	3.3*	0	9	5
COc1ccc(C2C(C#N)=C(C)NC3=C2C(=O)CC(C)(C)C3)cc1 (stereo not drawn)	1	40	-1	-2	17	18
CCOC(=O)c1cc2c(=O)n3ccccc3nc2n(CCCOC)c1=NC(=O)c1cccnc1	0	88*	-1	46*	133*	19
Cc1cc(/C=C2\Cc3ccccc3C2=O)c(C)n1-c1ccccc1	2	16	-1	23*	17	-1
OCCCNc1nc(-c2ccccc2)c2cc(Br)ccc2n1	.	.	.	33*	.	.
Nc1nnc(SCC(=O)Nc2cccc(S(N)(=O)=O)c2)s1	1	-3	1	-1	0	8
Cc1cc(=O)oc2cc(OC(=O)c3ccccc3)ccc12	5	3	2	0	4	-35
CCN1CCc2nc(SCC(=O)Nc3ccc(OC)cc3)c(C#N)cc2C1	-16	94*	0	?	21	18
O=C(NCc1ccccc1)c1ccc2nc(-c3ccco3)c(-c3ccco3)nc2c1	13	-46	0	25*	-1	2
C=CCN(CC=C)c1nc2ccccc2nc1C(C#N)C(=O)OC(C)C (stereo not drawn)	3	115*	0	29*	16	0
CC(C)c1nc(SCC(=O)Nc2ccc3c(c2)OCCO3)n[nH]1	-1	-3	0	20*	0	10
